This is an account of results in ChEMBL document CHEMBL1147721, “Identification of new diamine scaffolds with activity against Mycobacterium tuberculosis” (J Med Chem, 2006).

Converted amounts (≈) assume the structure as drawn. The source made the active and inactive calls. No cut-off for these calls is given here.

The test system of experiment [1] is HepG2. In words: Cytotoxicity against human HepG2 cell line by MTS assay. Type of experiment: functional, cell-based.
For experiment [2], the system named is HepG2. The experiment can be described thus: Selectivity index, IC50 for human HepG2 cell line/MIC for Mycobacterium tuberculosis. Type of experiment: functional. The procedure, abridged: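 SI = IC50/MIC: HepG2 IC50 from the MTS assay divided by the M. tuberculosis MIC from broth microdilution.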
Experiment [3] concerns Mycobacterium tuberculosis. In words: Antimycobacterial activity against Mycobacterium tuberculosis by broth microdilution assay. Format: functional. The method in brief:
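MIC by broth microdilution against M. tuberculosis. Library mixtures were screened unpurified, and active wells were deconvoluted and re-tested as individual compounds. Purified compounds (≥95%) were tested from 10 mM methanol stocks. INH, rifampicin and EMB were controls.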

The subject of experiment [4] is Mycobacterium tuberculosis. In words: Antimycobacterial activity against recombinant Mycobacterium tuberculosis containing Rv0341 promoter by luciferase assay. Format: functional. Also on record: concentration or dose not given beside the values. The procedure, abridged: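 Recombinant M. tuberculosis carrying the Rv0341 promoter fused to firefly luciferase was treated and luminescence read. Activity is given as percent of EMB activity (EMB = 100%). In screening, luminescence above 1.5-fold the untreated background counted as active.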

The next experiment relates to Mus musculus. In words: Reduction in body weight of C3H mouse infected with 10^6 CFU of Mycobacterium tuberculosis H37Rv at 10 mg/kg, po after 20 days. Type of experiment: functional. The arrangement: scale not given: the % may be the effect or the level left. The method in brief:
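Rapid-progression model: C3H mice infected iv with 10^6 CFU M. tuberculosis H37Rv. Oral gavage at 10 mg/kg daily (dose not optimised) started day 7 and ran 10 days. Body weight was monitored from day 0, 6 mice per group. Controls were uninfected, infected untreated, and INH 25 mg/kg.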

Experiment [5] concerns Mycobacterium tuberculosis. The experiment can be described thus: Reduction in CFU in C57BL/6 mouse infected with 10^5 CFU of Mycobacterium tuberculosis H37Rv at 10 mg/kg after 20 days. Format: functional. The procedure, abridged:
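Low-dose chronic TB mouse model with M. tuberculosis H37Rv. Treatment began 20 days after infection: 10 mg/kg daily by oral gavage, 5 days/week for four weeks. INH 25 mg/kg was the positive control. Organ CFU were compared with infected untreated mice.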

Consider `C1CCC2CC(N3CCCN(C4CCC5CCCCC5C4)CC3)CCC2C1` (mixture of isomers), for which the IC50 in the experiment with HepG2 [1] was found to be 54 µM. The molecule further displayed a Selectivity index in the experiment on HepG2 [2] of 35. This molecule also had an MIC in experiment [3] of 1.56 µM. For the same molecule, in experiment [4], the Activity is listed as 127%.

`Fc1ccccc1N1CCN(C2CCC3CCCCC3C2)CC1` (stereo not drawn) gave an IC50 in the experiment on HepG2 [1] of 70 µM. Besides, the Selectivity index with HepG2 [2] came out at 6. This molecule displayed an MIC in experiment [3] of 12.5 µM (≈ 3.96 µg/mL). Also, in experiment [4], the Activity is on record as 145%.

For `c1ccc(COc2ccc(CN3CCCN(Cc4ccc(OCc5ccccc5)cc4)CC3)cc2)cc1`, the IC50 in the experiment on HepG2 [1] worked out at 56 µM. The Selectivity index in the experiment on HepG2 [2] is 18. The molecule also had an MIC in experiment [3] of 3.13 µM (≈ 1.54 µg/mL). For the same molecule, the result in experiment [4] was inactive.

Consider `CCOc1ccccc1CN1CCCN(Cc2ccccc2OCC)CC1`, for which, in the experiment on HepG2 [1], the IC50 was 71 µM. The Activity with Mus musculus was found to be 21%; in experiment [4] it was 70%. Also, in the experiment with HepG2 [2], the Selectivity index is recorded as 46. Also, in experiment [3], the MIC came out at 1.56 µM (≈ 0.575 µg/mL).

In the experiment on HepG2 [1], `Clc1ccc(C(c2ccccc2)N2CCN(C3CCC4CCCCC4C3)CC2)cc1` (stereo not drawn) showed an IC50 of 47 µM. Further, the Selectivity index in the experiment with HepG2 [2] is reported as 8. In experiment [3], this molecule showed an MIC of 6.25 µM (≈ 2.64 µg/mL). In addition, the result in experiment [4] was inactive.

On to `c1ccc(COc2ccc(CN3CCN(Cc4ccccc4)CC3)cc2)cc1`, for which the Log10 cfu in experiment [5] is 1. Inhibition in the experiment with HepG2 [1] was half-maximal at 54 µM (IC50). This molecule gave an Activity in the experiment with Mus musculus of 12%. Besides, the Selectivity index with HepG2 [2] amounted to 9. In experiment [3], this molecule displayed an MIC of 6.25 µM (≈ 2.33 µg/mL). In experiment [4], the outcome was inactive.

Molecule `C1CN(C2C3CC4CC(C3)CC2C4)CCN(C2C3CC4CC(C3)CC2C4)C1` (stereo not drawn) had a Log10 cfu in experiment [5] of 0.7. Also, the figures for the Activity (in the experiment on Mus musculus; in experiment [4]) were 12% and 126%, respectively. This molecule showed a Selectivity index with HepG2 [2] of 84.6. This molecule also registered an MIC in experiment [3] of 1.56 µM (≈ 0.575 µg/mL).

In turn, `C1CCCC(N2CCCN(C3CCCCCCC3)CC2)CCC1` yielded an IC50 in the experiment on HepG2 [1] of 74 µM. In the experiment on HepG2 [2], this molecule displayed a Selectivity index of 47. Also, the MIC in experiment [3] is 1.56 µM (≈ 0.5 µg/mL). The Activity in experiment [4] is given as 81%.

Take `CC1(C)C2CC=C(CN3CCCN(CC4=CCC5CC4C5(C)C)CC3)C1C2`: in the experiment with HepG2 [2], the Selectivity index is 35. Further, 3.13 µM (≈ 1.15 µg/mL) was the least that counted as inhibitory in experiment [3] (MIC). For the same molecule, in experiment [4], the Activity is 113%.

For `CC1(C)C2CC=C(CN3CCN(Cc4ccccc4)CC3)C1C2` (stereo not drawn), the concentration for half-maximal inhibition (IC50) with HepG2 [1] amounted to 64 µM. This molecule yielded a Selectivity index with HepG2 [2] of 10. The molecule further returned an MIC in experiment [3] of 6.25 µM (≈ 1.94 µg/mL). Further, the outcome in experiment [4] was inactive.

On to `NNC(=O)c1ccncc1` [ISONIAZID], for which the Log10 cfu in experiment [5] was 3.5.

Turning to `COc1ccccc1CN1CCCN(Cc2ccccc2OC)CC1`, in the experiment on HepG2 [2], the Selectivity index is recorded as 17. In experiment [3], the lowest concentration to inhibit growth (MIC) was 6.25 µM (≈ 2.13 µg/mL). The Activity in experiment [4] was 138%.

On to `COc1ccccc1CN1CCN(C(c2ccccc2)c2ccc(Cl)cc2)CC1` (stereo not drawn), for which it took 65 µM to reach half-maximal inhibition with HepG2 [1] (IC50). The molecule also registered a Selectivity index in the experiment on HepG2 [2] of 10. The molecule also displayed an MIC in experiment [3] of 6.25 µM (≈ 2.54 µg/mL). In experiment [4], the result was inactive.

Turning to `C=C(C)[C@@H]1CC=C(CN2CCN(Cc3ccccc3)CC2)CC1`, the IC50 with HepG2 [1] was determined as 60 µM. In the experiment with HepG2 [2], this molecule showed a Selectivity index of 19. The MIC in experiment [3] worked out at 3.13 µM (≈ 0.972 µg/mL). In addition, the outcome in experiment [4] was inactive.

In the experiment with HepG2 [1], `C=C(C)[C@@H]1CC=C(CN2CCCN(CC3=CC[C@@H](C(=C)C)CC3)CC2)CC1` had an IC50 of 81 µM. The Selectivity index in the experiment with HepG2 [2] worked out at 13. Also, inhibition of growth in experiment [3] (MIC) required 6.25 µM (≈ 2.3 µg/mL). The result in experiment [4] was inactive.

For `Fc1ccc(N2CCN(C3CCC4CCCCC4C3)CC2)cc1` (stereo not drawn), the IC50 in the experiment on HepG2 [1] was determined as 86 µM. In addition, the Selectivity index in the experiment on HepG2 [2] amounted to 7. The same molecule came in with an MIC in experiment [3] of 12.5 µM (≈ 3.96 µg/mL). Moreover, in experiment [4], the Activity came to 157%.
